Measurements from ChEMBL document CHEMBL4706516, “Development of dual inhibitors targeting pyruvate dehydrogenase kinases and human lactate dehydrogenase A: High-throughput virtual screening, synthesis and biological validation” (Eur J Med Chem, 2020).
Calls of active or inactive are those of the source. The rule behind the calls is not given here.

Columns and labels:
[1] = biological target: T1, L-lactate dehydrogenase A chain (Homo sapiens, UniProt P00338); test: Inhibition of LDHA (unknown origin) in presence of NADH and sodium pyruvate at 10 uM by enzymatic assay relative to parent compound
In short: (§1)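 LDHA at 5 nM final in buffer of 150 mM Tris-HCl pH 7.4 with EDTA and 0.01% Tween-20, compounds in 1% DMSO. Reaction started with substrate solution, final NADH 0.06 mM and sodium pyruvate 0.2 mM. After 10 min at room temperature, plates read at 340 nm. Screening done at a single concentration of 10.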

[2] = species on record: Sus scrofa; test: Inhibition of pig PDK assessed as catalytic activity at 10 uM by PDC assay
[3] = test system: A549; test: Antiproliferative activity against human A549 assessed as cell growth inhibition at 20 uM measured after 72 hrs by MTT assay; type: functional
In short: (§2)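 A549 cells grown in DMEM with 10% FBS and 1% penicillin/streptomycin, 5% CO2, humidified; exponential-phase cells used. Cells seeded at 2000/well, exposed to compound for 72 h, then MTT added and incubated 4 h before readout. Single-concentration screening at […]; EC50 values calculated from two independent experiments.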

[4] = biological target: T1, L-lactate dehydrogenase A chain; test: Inhibition of LDHA (unknown origin) in presence of NADH and sodium pyruvate measured after 10 mins by enzymatic assay; in short: as §1
[5] = Inhibition of pig PDK assessed as catalytic activity measured after 30 mins by microplate reader based assay; set-up: species or system Sus scrofa
In short: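 Pig PDC preincubated 30 min at 37 °C in Mops pH 7.20 buffer with EDTA, KCl, MgCl2, acetyl-CoA, NADH, DTT and NaF. Kinase reaction started by adding ATP-containing buffer with or without compound; ATP-free wells serve as no-PDK controls. Reaction run 3 min at 37 °C, then stopped with ADP and pyruvate. Remaining PDC activity measured at 340 nm in Tris pH 7.8 with TPP, NAD+, pyruvate and CoA. IC50 is the mean of three independent experiments.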

[6] = test system: A549; test: Anticancer activity against human A549 assessed as cell growth inhibition measured after 72 hrs by MTT assay; type: functional, cell-based; details: A549, 72 h; in short: as §2
[7] = test system: A549; test: Metabolic modulatory effect in human A549 cells assessed as decrease in lactate formation measured after 4 hrs by Flex analyzer; type: functional, cell-based; details: dose 10-40 µM
In short: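 A549 cells, 2 × 10^5 per well, plated overnight, then treated at […] for 4 h at 37 °C. Medium collected and centrifuged 10 min at 10000 rpm to remove debris. Lactate in the medium measured on a Nova Bioprofile Flex analyzer.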

[8] = test system: A549; test: Metabolic modulatory effect in human A549 cells assessed as increase in oxygen consumption rate at 10 to 40 uM measured after 4 hrs by seahorse XF24 extracellular flux analyzer assay; type: functional, cell-based; details: dose 10-40 µM

Compound | IC50 [4] [µM] | IC50 [5] [µM] | further results
COc1cccc(N2CCN(C(=O)COc3coc(C)cc3=O)CC2)c1 |  |  | inhibition [1]: Active; inhibition [2]: 50%; inhibition [3]: inactive
CCOC(=O)C(=O)N1CCN(c2nc(C(C)C)c3c(c2C#N)CCC3)CC1 |  |  | inhibition [1]: Active; inhibition [2]: 50%; inhibition [3]: inactive
CCOC(=O)C(=O)N1CCN(c2nc(C)c3c(c2C#N)CCCC3)CC1 |  |  | inhibition [1]: Active; inhibition [2]: 50%; inhibition [3]: inactive
CC1(C)Cc2c(C#N)c(N3CCN(C(=O)C(=O)NCCO)CC3)nc(-c3ccccc3)c2CO1 |  |  | inhibition [1]: Active; inhibition [2]: 50%; inhibition [3]: inactive
Cc1occc(=O)c1OCCN1CCN(C(=O)C(Cl)Cl)CC1 | > 10 | > 10 | 
CC(C)c1nc(N2CCN(C(=O)C(=O)NCCO)CC2)c(C#N)c2c1CCC2 |  |  | inhibition [1]: Active; inhibition [2]: 50%; inhibition [3]: inactive
Cc1occc(=O)c1OCC(=O)N1CCN(c2ncccn2)CC1 | > 10 | > 10 | 
Cc1occc(=O)c1OCC(=O)N1CCN(C(c2ccccc2)c2ccccc2)CC1 | 7.3 | > 10 | 
COc1ccc(N2CCN(C(=O)COc3c(C)occc3=O)CC2)cc1 | 0.56 | > 10 | 
CCOC(=O)C(=O)N1CCN(c2nc(-c3ccccc3)c3c(c2C#N)CC(C)(C)OC3)CC1 |  |  | inhibition [1]: Active; inhibition [2]: 50%; inhibition [3]: inactive
Cc1occc(=O)c1OCC(=O)N1CCN(c2ccccc2F)CC1 | > 10 | > 10 | 
Cc1occc(=O)c1OCCN1CCN(C(=O)c2ccccc2)CC1 | 2.8 | > 10 | 
Cc1occc(=O)c1OCCN1CCN(C(=O)c2ccccc2F)CC1 | 3.4 | 5.9 | EC50 [6]: > 20 µM
Cc1occc(=O)c1OCCN1CCN(C(=O)c2ccc(C(F)(F)F)cc2)CC1 | 4.7 | 5.1 | EC50 [6]: > 20 µM
COc1cccc(C(=O)N2CCN(CCOc3c(C)occc3=O)CC2)c1 | > 10 | > 10 | 
Cc1cc(C)cc(N2CCN(C(=O)COc3c(C)occc3=O)CC2)c1 | > 10 | 8.1 | 
Cc1occc(=O)c1OCC(=O)N1CCN(c2ccccc2[N+](=O)[O-])CC1 | > 10 | 6.3 | 

Compound | IC50 [4] [µM] | IC50 [5] [µM] | further results
Cc1occc(=O)c1OCC(=O)N1CCN(c2ccc(F)cc2)CC1 | 3.7 | 1.4 | 
Cc1occc(=O)c1OCC(=O)N1CCN(c2ccc([N+](=O)[O-])cc2)CC1 | 6.9 | 0.8 | 
O=C(CN1C(=O)c2ccccc2N2C(=O)c3ccccc3C12)NCCNc1ncccn1 (stereo unspecified) |  |  | inhibition [1]: Active; inhibition [2]: 50%; inhibition at 20 µM [3]: 50%
COc1cccc(N2CCN(C(=O)COc3c(C)occc3=O)CC2)c1 | 4.6 | > 10 | 
Cc1occc(=O)c1OCC(=O)N1CCN(c2ccccn2)CC1 | > 10 | > 10 | 
Cc1occc(=O)c1OCC(=O)N1CCN(c2ccccc2)CC1 | > 10 | 1.8 | 
COc1cc(OC)cc(N2CCN(C(=O)COc3c(C)occc3=O)CC2)c1 | > 10 | > 10 | 
Cc1ccccc1N1CCN(C(=O)COc2c(C)occc2=O)CC1 | > 10 | > 10 | 
Cc1occc(=O)c1OCCN1CCN(C(=O)c2ccco2)CC1 | 0.7 | 1.6 | EC50 [6]: 15.7 µM; Activity [7]: Dose-dependent effect; Activity [8]: Active
Cc1cccc(C(=O)N2CCN(CCOc3c(C)occc3=O)CC2)c1 | 7.7 | > 10 | 
Cc1occc(=O)c1OCC(=O)N1CCN(c2cccc(Cl)c2)CC1 | 5.9 | 9.1 | inhibition [2]: 50%; inhibition at 20 µM [3]: 51%; EC50 [6]: 18.5 µM
Cc1nc(N2CCN(C(=O)C(=O)NCCO)CC2)c(C#N)c2c1CCCC2 |  |  | inhibition [1]: Active; inhibition [2]: 50%; inhibition [3]: inactive
Cc1occc(=O)c1OCCN1CCN(C(=O)c2ccc(Cl)cc2)CC1 | 2.7 | 3.9 | EC50 [6]: > 20 µM
Cc1occc(=O)c1OCCN1CCN(C(=O)c2ccc(F)cc2)CC1 | 0.15 | 0.8 | EC50 [6]: 13.2 µM; Activity [7]: Dose-dependent effect; Activity [8]: Active
Cc1occc(=O)c1OCCN1CCN(C(=O)c2ccccc2[N+](=O)[O-])CC1 | > 10 | 3 | 
Cc1occc(=O)c1OCC(=O)N1CCN(c2cccc(F)c2)CC1 | > 10 | 1 | 
